The record followed here is ChEMBL document CHEMBL1629417, “Benzophenones and biflavonoids from Rheedia edulis” (J Nat Prod, 2010).

A short description of test [1]: Antioxidant activity assessed as ABTS radical scavenging activity. In kind it is functional. In short, it runs like this: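 Based on the Re et al. ABTS radical cation decolorization method, with modifications. Trolox and gallic acid serve as reference antioxidants. Percent inhibition of ABTS is calculated as in the DPPH assay, relative to DMSO-treated controls, and IC50 values are derived from it.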

Test [2] concerns Radical scavenging activity. Briefly: Antioxidant activity assessed as DPPH radical scavenging activity. Format: functional. In a few lines: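 Follows a previously described method. Trolox and gallic acid serve as reference antioxidants. Scavenging is expressed as percent inhibition of DPPH relative to DMSO-treated controls, and IC50 values are derived from it.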

For orientation: IC50 means the concentration at which inhibition is half-maximal. Regarding `CC(C)=CC[C@H]1C[C@]2(CC=C(C)C)C(=O)[C@@](CC=C(C)C)(C(=O)C(C(=O)c3ccccc3)=C2O)C1(C)C` [6-EPI-CLUSIANONE], the IC50 in test [1] was 287 µM; in test [2] it was 766 µM.
For `O=C(O)c1cc(O)c(O)c(O)c1` [GALLIC ACID], the IC50 in test [1] stood at 19.8 µM; in test [2] it was 33.9 µM.
For `Cc1c(C)c2c(c(C)c1O)CCC(C)(C(=O)O)O2` (stereo unspecified) [TROLOX], in that order: 48.4 µM and 70.8 µM.
